# F-actin modifier: alters cytoskeleton assembly in HUVEC cells; AID 836; 91,000 tested, 0.18% active; inhibition, % at 2 µM; HUVEC TNFa F-actin phalloidin imaging, high content;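 active = inhibition above the batch mean plus 3 SD and confirmed as a hit by visual image inspection, cut at about 30% in these data, passing the limit was not always enough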
# Plk1 PBD FP: Plk1 (human) PBD binding inhibition | P53350 | Plk1 PBD phosphopeptide binding, fluorescence polarization | inhibition, %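 (tested at about 20 µM)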 | 97,000 tested, 0.13% active | AID 693; in the data active = inhibition above about 34%, passing the limit was not always enough
# PLK1 inh: PLK1 (human) kinase inhibition. recombinant PLK1 kinase, TR-FRET peptide phosphorylation. inhibition, % at 10 µM. 97,000 tested, 0.53% active. AID 619;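 active = inhibition of 50% or more in the single-concentration screen; inactive = inhibition below 50%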;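 also: 0% = DMSO max control and 100% = H-89 dihydrochloride min control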
# FAK blocker: inhibitors of human focal adhesion kinase. 97,000 tested, 0.84% active. inhibition, %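 (tested at 7 µM)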. AID 727. Q05397. biochemical FAK kinase activity assay;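 also: 0% = DMSO and 100% = reference compound high control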
# HIV Rev-RRE inh: HIV Rev-RRE protein-RNA interaction inhibition; Rev peptide-RRE RNA binding, FRET; inhibition, % at 8 µM; 97,000 tested, 0.79% active;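 active = inhibition above the screen-wide mean plus 3 SD, cut at about 35% in these data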;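 also: 0% = median DMSO wells and 100% = median Neomycin B control wells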
#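 Material: labelled RRE RNA duplex and labelled Rev peptide / Buffer or medium: HEPES pH 7.5 salt buffer with EDTA / Compound dosing: single point, 8 µM final nominal compound concentration / Benchmarks: DMSO low control, neomycin B high control / Timing: 5 min preincubation and 15 min binding, 25 °C / Technique: FRET fluorescence readout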
# E-sel TNF inh: TNF alpha driven E-selectin expression inhibition | inhibition, % at 2 µM | HUVEC TNFa-induced E-selectin immunofluorescence, high content | AID 1246 | 120,000 tested, 0.71% active;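 active = inhibition above the batch mean plus 3 SD, and confirmed as a hit on visual image review, cut at about 43% in these data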;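 also: 0% = TNF-stimulated DMSO wells and 100% = unstimulated control wells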
# Redox H2O2 DR: generates H2O2 by redox cycling, flagging false Plk1 PBD hits | shares compounds with Plk1 PBD FP | redox cycling H2O2 generation, DTT, counter-screen | EC50, µM | 120 tested, under 10 active | AID 876; call rule not given here
# FAK inh conf: FAK (human) inhibition confirmed. FAK kinase biochemical inhibition assay. 750 tested, 28% active. inhibition, % at 7 µM. shares compounds with FAK blocker. AID 794
# * = called active by the depositor; . = no result given. A selection: hits, their analogues and other compounds. The true share with any hit is near 2.2%. Rule as the data show it, unless noted: active = inhibition above about 19%; inactive = the rest.
SMILES,F-actin modifier,Plk1 PBD FP,PLK1 inh,FAK blocker,HIV Rev-RRE inh,E-sel TNF inh,Redox H2O2 DR,others
CCn1ccc(C(=O)Nc2ccc(N(C)C(C)=O)cc2)n1,6.4,51.8*,-4.2,-5.8,3.7,.,>50,
Cc1cc(C)cc(OC(=O)CCN2C(=O)c3ccccc3C2=O)c1,-0.3,-2.4,-4.4,3.1,5.8,-21.9,.,
COc1cc(OC)cc(C(=O)NCCCN2CCOCC2)c1,-15.6,52.8*,-8.7,-1.5,4.3,2.9,>50,
O=C(CSc1nc2ccccc2[nH]1)Nc1ccc2c(c1)OCCO2,-0.2,-6.1,-15.0,1.7,5.2,.,.,
Cc1c(CN(C)C)c2c(n1C)C(=O)c1ccc(Br)cc1-2,7.3,-11.6,31.6,-5.3,-0.8,22.5,.,
Cc1ccc(CNC(=O)CS(=O)Cc2nc(-c3ccccc3C)oc2C)cc1 (stereo unspecified),-4.1,6.3,-13.1,0.6,4.4,16.9,.,
O=C(N/N=C/c1cc([N+](=O)[O-])ccc1N1CCNCC1)c1ccc([N+](=O)[O-])cc1,1.4,15.1,-4.2,17.7,1.8,.,.,
Cn1cc(SCC(=O)Nc2ccc3c(c2)OCCO3)c2ccccc21,-4.4,44.3*,4.0,-10.5,2.1,.,>50,
Cc1ccc(Nc2c([N+](=O)[O-])c(=O)oc3ccccc23)cc1,.,.,.,.,.,6.6,.,
O=C1C(C2=C(O)c3ccccc3C2=O)=Nc2ccccc21,.,66.3*,23.4,10.2,12.8,-29.7,29.1*,
O=C(CN1C(=O)C2C3C=CC(C3)C2C1=O)NCc1ccco1 (stereo unspecified),4.9,5.5,-8.3,-0.9,6.6,-13.0,.,
O=C(c1cc(S(=O)(=O)N2CCCCC2)c(Cl)cc1N1CCOCC1)N1CCOCC1,16.2,-7.6,-5.8,-2.4,2.5,-19.4,.,
CCC(Sc1nc2n[nH]c(C)c2c(=N)n1-c1cccc(Cl)c1)C(=O)NCCOC (stereo unspecified),-0.3,42.8*,6.0,-3.5,2.0,.,>50,
CCOC(=O)c1c2c(n(C)c1C)C(=O)C(=O)c1ccc(Br)cc1-2,8.1,116.3*,-5.0,40.3*,4.2,2.0,0.614*,
CC(=O)N(/N=C1\Sc2ccccc2C1=O)c1cccc(C)c1,-5.2,76.7*,-10.9,19.3*,7.8,10.2,>50,FAK inh conf=15.8
O=c1[nH]cc(COCc2ccccc2)c(=O)[nH]1,7.6,45.9*,-7.1,2.3,6.6,-32.4,>50,
CCc1cc(-c2n[nH]c(C)c2Oc2ccc(C(C)C)cc2)c(O)cc1O,-6.1,-12.9,-52.8,-0.8,18.6,4.4,.,
Cc1ccc2[nH]c3c(N4CCN(Cc5ccccc5)CC4)ncnc3c2c1,7.2,7.9,-10.5,17.2,10.8,.,.,
CCn1cnc2sc(C(=O)N3CCN(c4ccc(OC)cc4)CC3)c(C)c2c1=O,18.6,44.8*,-4.5,4.4,-2.2,-5.3,>50,
CN(c1ccccc1C(=O)Nc1cccc([N+](=O)[O-])c1)S(C)(=O)=O,.,.,.,.,.,-6.1,.,
COc1ccc2c(c1OC)C(=O)OC2CC(=O)O (stereo unspecified),12.6,40.1*,-9.9,3.0,8.8,-6.8,>50,
COC(=O)CNC(=O)C12CC3(C)CC(C)(CC(C)(C3)C1)C2,-14.4,33.4*,-9.2,-3.0,-4.3,-16.7,>50,
O=C(NN=C1CCCCCCCCCCC1)c1ccccc1F,.,.,.,.,.,17.6,.,
O=C(NC(NC(=S)Nc1ccc(Cl)cc1Cl)C(Cl)(Cl)Cl)c1cccc([N+](=O)[O-])c1 (stereo unspecified),6.1,55.8*,-1.8,3.0,4.6,17.1,>50,
CCCSc1nc(N2CCOCC2)c2c(c1C#N)CCCC2,30.8,50.6*,-14.0,-4.7,14.3,-8.9,>50,
SMILES,F-actin modifier,Plk1 PBD FP,PLK1 inh,FAK blocker,HIV Rev-RRE inh,E-sel TNF inh,Redox H2O2 DR,others
Cc1ccc(CNC(=O)c2cc3c(=O)n(C)c4ccccc4c3n2C)cc1,7.1,62.0*,-71.2,-22.6,2.8,13.5,>50,
O=C(COc1ccccc1)Nc1ccc(S(=O)(=O)N2CCOCC2)cc1,-3.1,40.3*,-6.1,1.2,7.4,-3.6,>50,
COC(=O)c1cccc(NC(=O)c2ccc(S(=O)(=O)N3CCN(C)CC3)cc2)c1,18.3,-28.7,-9.7,4.1,9.3,11.1,.,
COc1cccc(CNC(=O)C(c2ccc(Cl)cc2)C(C)C)c1 (stereo unspecified),.,.,.,.,.,5.9,.,
CCNC(=O)NC(=O)C(C)OC(=O)c1cccnc1SC (stereo unspecified),27.1,50.6*,-3.1,0.4,0.2,.,>50,
Cc1oc(-c2ccc(Cl)cc2)nc1CS(=O)CC(=O)NCCCN(C)C1CCCCC1 (stereo unspecified),-30.9,4.5,4.5,-1.6,3.9,-7.8,.,
CCN(CC)S(=O)(=O)c1ccc(OC)c(NC(=O)C(Cc2ccccc2)N2C(=O)c3ccccc3C2=O)c1 (stereo unspecified),.,.,.,.,.,-54.6,.,
COc1ccc(CCNC(=O)CN(C2CCCCC2)S(C)(=O)=O)cc1OC,12.7,-9.4,2.5,20.4*,0.4,-7.8,.,FAK inh conf=1.0
Nc1cc(-c2ccc(Br)cc2)nn1S(=O)(=O)c1cccc2nsnc12,-3.6,47.0*,-2.1,1.8,-0.2,14.2,>50,
OCC(CO)(CO)N=Cc1cc(Br)ccc1O,11.9,46.8*,-6.8,-0.5,3.3,-3.8,>50,
Cc1ccccc1-n1c(C)cc(/C=N/Nc2ccc([N+](=O)[O-])cn2)c1C,-5.7,-16.8,-14.9,3.6,32.8,-5.6,.,
COc1cccc(/C(O)=C2/C(=O)C(=O)N(Cc3cccnc3)C2c2ccco2)c1 (stereo unspecified),-15.7,-0.2,-9.2,1.8,4.5,-23.0,.,
CC(C)Nc1nnc(SCC(=O)c2c(N)n(Cc3ccccc3)c(=O)n(C)c2=O)s1,2.5,44.6*,-0.4,-5.8,3.9,-7.2,>50,
N#Cc1c(N)sc2c1CCCCCC2,.,.,.,.,.,-29.4,.,
Cc1cccc(C)c1NC1=NC(=S)N(c2ccccc2)C12CCOC(C)(C)C2 (stereo unspecified),15.9,111.5*,-3.5,1.4,2.4,11.7,>50,
Cc1nn(C)c(C)c1NC(=O)CCl,.,.,.,.,.,-13.9,.,
Cc1ccc(Oc2nc(-c3cccnc3)nc3ccccc23)c([N+](=O)[O-])n1,.,.,.,.,.,21.3,.,
Cc1ccc(C)c(NC(=O)C2CCCN2/C=C/C(=O)C(F)(F)F)c1 (stereo unspecified),.,.,.,.,.,-23.8,.,
O=C1Nc2ccc([N+](=O)[O-])cc2C1(O)N1CCCCC1 (stereo unspecified),-30.8,56.8*,-13.9,0.0,2.9,-77.7,>50,
C=CCn1c(COc2ccccc2)nnc1SC(C)C(=O)N/N=C/c1cc(Cl)ccc1O (stereo unspecified),-5.5,-18.0,-12.6,-2.5,13.8,20.0,.,
Cc1ccc2nc(/C(C#N)=C\c3ccc(N4CCCCC4)c([N+](=O)[O-])c3)[nH]c2c1,-19.7,35.7,-9.8,23.6*,10.5,-0.7,.,FAK inh conf=18.3
O=C(O)C1CCCCC1C(=O)Nc1ccc2c(c1)OCCO2 (stereo unspecified),-14.0,52.0*,-8.2,-4.0,0.4,.,>50,
Cc1cc(C(C)(C)C)cc(S(=O)(=O)NCCO)c1C,.,-26.5,-5.8,-0.7,-0.2,-46.5,.,

# Source: PubChem BioAssay
